Calls of active or inactive are those of the source. The rule behind the calls is not given here.
Key:
Yellow fever virus [1] = assay: Antiviral activity against YFV infected in african green monkey Vero cells assessed as reduction in cytopathic effect after 6 days; format: functional, organism-based; details: 144 h
In short: (§1)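 Jimenez hamster-adapted YFV at 10 CCID50/well on Vero or CV-1 monolayers; seven drug concentrations added 5–10 min before virus; 37°C for 6 days. CPE scored microscopically, then neutral red uptake (0.34% dye, 2 h, eluted and quantified). EC50 derived; CC50 from uninfected drug-treated cells; SI = CC50/EC50.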

Yellow fever virus [2] = assay: Antiviral activity against YFV infected in african green monkey CV1 cells assessed as reduction in cytopathic effect after 6 days; format: functional, organism-based; details: CV-1, 144 h; in short: as §1
[3] = Selectivity index, ratio of CC50 for african green monkey Vero cells to EC50 for YFV infected in Vero cells; format: functional; in short: as §1
[4] = Selectivity index, ratio of CC50 for african green monkey CV1 cells to EC50 for YFV infected in CV1 cells; format: functional, CV-1; in short: as §1
Yellow fever virus [5] = assay: Antiviral activity against YFV Jimenez infected in Syrian golden hamster assessed as mean day to death after 21 days post-infection at 10 mg/kg, ip bid for 7 days; format: functional; details: route intraperitoneal
Syrian golden hamster [6] = assay: Toxicity in YFV infected Syrian golden hamster assessed as survival of animals at 100 mg/kg/day, ip bid for 7 days; format: organism-based, Mesocricetus auratus; parameters: route intraperitoneal; details: in vivo, 168 h
In short: (§2)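 Female Syrian golden hamsters (~100 g), toxicity-control groups of three, sham-infected. Drug suspended in saline or 0.4% carboxymethyl cellulose, given i.p. b.i.d. 12 h apart from −4 h through 7 days. Mortality checked daily; weight taken at 0, 3 and 6 dpi, with change taken as 3-to-6 dpi difference.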

Syrian golden hamster [7] = assay: Toxicity in YFV infected Syrian golden hamster assessed as survival of animals at 32 mg/kg/day, ip bid for 7 days; format: organism-based, Mesocricetus auratus; parameters: route intraperitoneal; details: in vivo, 168 h; in short: as §2
Syrian golden hamster [8] = assay: Toxicity in YFV infected Syrian golden hamster assessed as assessed as weight change at 32 mg/kg/day, ip bid for 7 days; format: organism-based, Mesocricetus auratus; parameters: route intraperitoneal; details: in vivo, 168 h; in short: as §2
Syrian golden hamster [9] = assay: Toxicity in YFV infected Syrian golden hamster assessed as assessed as weight change at 100 mg/kg/day, ip bid for 7 days; format: organism-based, Mesocricetus auratus; parameters: route intraperitoneal; details: in vivo, 168 h; in short: as §2
Yellow fever virus [10] = assay: Antiviral activity against YFV Jimenez infected in Syrian golden hamster assessed as mean day to death after 21 days post-infection at 32 mg/kg, ip bid for 7 days; format: functional; details: route intraperitoneal
Yellow fever virus [11] = assay: Antiviral activity against YFV Jimenez infected in Syrian golden hamster assessed as mean day to death after 21 days post-infection at 100 mg/kg, ip bid for 7 days; format: functional; details: route intraperitoneal
Yellow fever virus [12] = assay: Antiviral activity against YFV Jimenez infected in Syrian golden hamster assessed as survival of animal at 100 mg/kg, bid ip for 7 days; format: functional, organism-based; parameters: dose 100 mg/kg
Yellow fever virus [13] = assay: Antiviral activity against YFV Jimenez infected in Syrian golden hamster assessed as survival of animal at 32 mg/kg, ip bid for 7 days; format: functional, organism-based; parameters: dose 32 mg/kg
Yellow fever virus [14] = assay: Antiviral activity against YFV Jimenez infected in Syrian golden hamster assessed as survival of animal at 10 mg/kg, ip bid for 7 days; format: functional; details: route intraperitoneal
Yellow fever virus [15] = assay: Antiviral activity against YFV Jimenez infected in Syrian golden hamster assessed as survival of animal at 100 mg/kg, po for 7 days; format: functional, organism-based; parameters: dose 100 mg/kg
Yellow fever virus [16] = assay: Antiviral activity against YFV Jimenez infected in Syrian golden hamster assessed as survival of animal at 32 mg/kg, po for 7 days; format: functional, organism-based; parameters: dose 32 mg/kg
Yellow fever virus [17] = assay: Antiviral activity against YFV Jimenez infected in Syrian golden hamster assessed as mean day to death after 21 days post-infection at 100 mg/kg, po bid for 7 days; format: functional
Yellow fever virus [18] = assay: Antiviral activity against YFV Jimenez infected in Syrian golden hamster assessed as mean day to death after 21 days post-infection at 32 mg/kg, po bid for 7 days; format: functional
Yellow fever virus [19] = assay: Antiviral activity against YFV Jimenez infected in Syrian golden hamster assessed as serum alanine aminotransferase at 100 mg/kg, ip bid for 7 days; format: functional; details: route intraperitoneal
In short: (§3)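 YFV (Jimenez)-infected female hamsters were treated b.i.d. i.p. or p.o. Serum was drawn by ocular sinus at 6 dpi. ALT was read with a colorimetric kit adapted to microplates: substrate plus serum for 30 min at 37°C, then colour reagent and developer, absorbance at 505 nm. Values are IU/liter against saline controls.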

Yellow fever virus [20] = assay: Antiviral activity against YFV Jimenez infected in Syrian golden hamster assessed as serum alanine aminotransferase at 32 mg/kg, ip bid for 7 days; format: functional; details: route intraperitoneal; in short: as §3
Yellow fever virus [21] = assay: Antiviral activity against YFV Jimenez infected in Syrian golden hamster assessed as serum alanine aminotransferase at 10 mg/kg, ip bid for 7 days; format: functional; details: route intraperitoneal; in short: as §3
Yellow fever virus [22] = assay: Antiviral activity against YFV Jimenez infected in Syrian golden hamster assessed as serum alanine aminotransferase at 100 mg/kg, po bid for 7 days; format: functional; in short: as §3
Yellow fever virus [23] = assay: Antiviral activity against YFV Jimenez infected in Syrian golden hamster assessed as serum alanine aminotransferase at 32 mg/kg, po bid for 7 days; format: functional; in short: as §3
Yellow fever virus [24] = assay: Antiviral activity against YFV Jimenez infected in Syrian golden hamster liver assessed as alanine aminotransferase at 100 mg/kg/day, ip bid for 8 days administered after 1 day post-infection; format: functional; details: route intraperitoneal; in short: as §3
Yellow fever virus [25] = assay: Antiviral activity against YFV Jimenez infected in Syrian golden hamster liver assessed as weight change at 100 mg/kg/day, ip bid for 8 days administered after 4 day post-infection; format: functional; details: route intraperitoneal
Yellow fever virus [26] = assay: Antiviral activity against YFV Jimenez infected in Syrian golden hamster liver assessed as weight change at 100 mg/kg/day, ip bid for 8 days administered after 5 day post-infection; format: functional; details: route intraperitoneal
Yellow fever virus [27] = assay: Antiviral activity against YFV Jimenez infected in Syrian golden hamster assessed as weight change at 100 mg/kg, ip bid for 7 days; format: functional; details: route intraperitoneal
Yellow fever virus [28] = assay: Antiviral activity against YFV Jimenez infected in Syrian golden hamster assessed as weight change at 32 mg/kg, ip bid for 7 days; format: functional; details: route intraperitoneal
Yellow fever virus [29] = assay: Antiviral activity against YFV Jimenez infected in Syrian golden hamster assessed as weight change at 10 mg/kg, ip bid for 7 days; format: functional; details: route intraperitoneal
Yellow fever virus [30] = assay: Antiviral activity against YFV Jimenez infected in Syrian golden hamster assessed as weight change at 100 mg/kg, po bid for 7 days; format: functional
Yellow fever virus [31] = assay: Antiviral activity against YFV Jimenez infected in Syrian golden hamster assessed as weight change at 32 mg/kg, po bid for 7 days; format: functional
Yellow fever virus [32] = assay: Antiviral activity against YFV Jimenez infected in Syrian golden hamster liver administered 4 hrs before viral challenge twice daily for 4 days post-infection by infectious cell culture assay; format: functional, organism-based
In short: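 Liver was collected at necropsy 4 dpi from 5 hamsters per group, after b.i.d. dosing that began 4 h before i.p. Jimenez YFV challenge. Homogenates were diluted serially from 10−1 to 10−8 onto semiconfluent Vero cells in four replicate columns. CPE was scored microscopically after 6 days, and titer was extrapolated from dilution and tissue weight.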

Yellow fever virus [33] = assay: Antiviral activity against YFV Jimenez infected in Syrian golden hamster liver assessed as survival at 100 mg/kg/day, ip bid for 8 days administered after 1 day post-infection; format: functional, organism-based
Yellow fever virus [34] = assay: Antiviral activity against YFV Jimenez infected in Syrian golden hamster liver assessed as survival at 100 mg/kg/day, ip bid for 8 days administered after 2 days post-infection; format: functional, organism-based
Yellow fever virus [35] = assay: Antiviral activity against YFV Jimenez infected in Syrian golden hamster liver treated 4 hrs before viral challenge assessed as survival at 100 mg/kg/day, ip bid for 8 days; format: functional, organism-based
Yellow fever virus [36] = assay: Antiviral activity against YFV Jimenez infected in Syrian golden hamster liver assessed as survival at 100 mg/kg/day, ip bid for 8 days administered after 3 days post-infection; format: functional, organism-based
Yellow fever virus [37] = assay: Antiviral activity against YFV Jimenez infected in Syrian golden hamster liver assessed as mean day to death at 100 mg/kg/day, ip bid for 8 days administered after 1 day post-infection; format: functional; details: route intraperitoneal
Yellow fever virus [38] = assay: Antiviral activity against YFV Jimenez infected in Syrian golden hamster liver assessed as mean day to death at 100 mg/kg/day, ip bid for 8 days administered after 2 days post-infection; format: functional; details: route intraperitoneal
Yellow fever virus [39] = assay: Antiviral activity against YFV Jimenez infected in Syrian golden hamster liver assessed as mean day to death at 100 mg/kg/day, ip bid for 8 days administered after 3 days post-infection; format: functional; details: route intraperitoneal
Yellow fever virus [40] = assay: Antiviral activity against YFV Jimenez infected in Syrian golden hamster liver treated 4 hrs before viral challenge assessed as mean day to death at 100 mg/kg/day, ip bid for 8 days; format: functional; details: route intraperitoneal
Yellow fever virus [41] = assay: Antiviral activity against YFV Jimenez infected in Syrian golden hamster liver treated 4 hrs before viral challenge assessed as serum alanine aminotransferase at 100 mg/kg/day, ip bid for 8 days; format: functional; details: route intraperitoneal; in short: as §3
Yellow fever virus [42] = assay: Antiviral activity against YFV Jimenez infected in Syrian golden hamster liver assessed as alanine aminotransferase at 100 mg/kg/day, ip bid for 8 days administered after 2 days post-infection; format: functional; details: route intraperitoneal; in short: as §3
Yellow fever virus [43] = assay: Antiviral activity against YFV Jimenez infected in Syrian golden hamster liver assessed as alanine aminotransferase at 100 mg/kg/day, ip bid for 8 days administered after 3 days post-infection; format: functional; details: route intraperitoneal; in short: as §3
Yellow fever virus [44] = assay: Antiviral activity against YFV Jimenez infected in Syrian golden hamster liver treated 4 hrs before viral challenge assessed as weight change at 100 mg/kg/day, ip bid for 8 days; format: functional; details: route intraperitoneal
Yellow fever virus [45] = assay: Antiviral activity against YFV Jimenez infected in Syrian golden hamster liver assessed as weight change at 100 mg/kg/day, ip bid for 8 days administered after 1 day post-infection; format: functional; details: route intraperitoneal
Yellow fever virus [46] = assay: Antiviral activity against YFV Jimenez infected in Syrian golden hamster liver assessed as weight change at 100 mg/kg/day, ip bid for 8 days administered after 2 days post-infection; format: functional; details: route intraperitoneal
Yellow fever virus [47] = assay: Antiviral activity against YFV Jimenez infected in Syrian golden hamster liver assessed as weight change at 100 mg/kg/day, ip bid for 8 days administered after 3 days post-infection; format: functional; details: route intraperitoneal
[48] = Toxicity in MDBK cells; format: cell-based, Bos taurus; details: cattle
[49] = Selectivity index, ratio of CC50 for MDBK cells to […] for BVDV; format: functional
Yellow fever virus [50] = assay: Antiviral activity against YFV Jimenez infected in Syrian golden hamster liver assessed as mean day to death at 100 mg/kg/day, ip bid for 8 days administered after 4 day post-infection; format: functional; details: route intraperitoneal
Yellow fever virus [51] = assay: Antiviral activity against YFV Jimenez infected in Syrian golden hamster liver assessed as mean day to death at 100 mg/kg/day, ip bid for 8 days administered after 5 day post-infection; format: functional; details: route intraperitoneal
Yellow fever virus [52] = assay: Antiviral activity against YFV Jimenez infected in Syrian golden hamster liver assessed as alanine aminotransferase at 100 mg/kg/day, ip bid for 8 days administered after 4 day post-infection; format: functional; details: route intraperitoneal; in short: as §3
Yellow fever virus [53] = assay: Antiviral activity against YFV Jimenez infected in Syrian golden hamster liver assessed as alanine aminotransferase at 100 mg/kg/day, ip bid for 8 days administered after 5 day post-infection; format: functional; details: route intraperitoneal; in short: as §3

## NC(=O)c1nccn([C@@H]2O[C@H](CO)[C@@H](O)[C@H]2O)c1=O
Yellow fever virus [1]
  EC50: > 100 µg/mL
Yellow fever virus [2]
  EC50: > 100 µg/mL
[3]
  Ratio CC50/EC50: 1
[4]
  Ratio CC50/EC50: 1
Yellow fever virus [5]
  Activity: 8 days
Syrian golden hamster [6]
  Activity: Non-toxic
Syrian golden hamster [7]
  Activity: Non-toxic
Syrian golden hamster [8]
  Activity: 8.3 g
Syrian golden hamster [9]
  Activity: 5.3 g
Yellow fever virus [10]
  Activity: >21 days
Yellow fever virus [11]
  Activity: >21 days
Yellow fever virus [12]
  Activity: Active
Yellow fever virus [13]
  Activity: Active
Yellow fever virus [14]
  Activity: 80%
Yellow fever virus [15]
  Activity: Active
Yellow fever virus [16]
  Activity: Active
Yellow fever virus [17]
  Activity: >21 days
Yellow fever virus [18]
  Activity: >21 days
Yellow fever virus [19]
  Activity: 56 IU/L
Yellow fever virus [20]
  Activity: 65 IU/L
Yellow fever virus [21]
  Activity: 174 IU/L
Yellow fever virus [22]
  Activity: 56 IU/L
Yellow fever virus [23]
  Activity: 61 IU/L
Yellow fever virus [24]
  Activity: 56 IU/L
Yellow fever virus [25]
  Activity: -4.7 g
Yellow fever virus [26]
  Activity: -6.9 g
Yellow fever virus [27]
  Activity: 7.1 g
Yellow fever virus [28]
  Activity: 5.2 g
Yellow fever virus [29]
  Activity: -1.8 g
Yellow fever virus [30]
  Activity: 6.3 g
Yellow fever virus [31]
  Activity: 4.4 g
Yellow fever virus [32]
  Activity: Active
Yellow fever virus [33]
  Activity: Active
Yellow fever virus [34]
  Activity: Active
Yellow fever virus [35]
  Activity: Active
Yellow fever virus [36]
  Activity: Active
Yellow fever virus [37]
  Activity: >21 days
Yellow fever virus [38]
  Activity: >21 days
Yellow fever virus [39]
  Activity: >21 days
Yellow fever virus [40]
  Activity: >21 days
Yellow fever virus [41]
  Activity: 58 IU/L
Yellow fever virus [42]
  Activity: 57 IU/L
Yellow fever virus [43]
  Activity: 79 IU/L
Yellow fever virus [44]
  Activity: 6 g
Yellow fever virus [45]
  Activity: 6.1 g
Yellow fever virus [46]
  Activity: 6.3 g
Yellow fever virus [47]
  Activity: 2.9 g
[48]
  CC50: 2900 µM
[49]
  Ratio CC50/EC50: 207
Yellow fever virus [50]
  Activity: 6 days
Yellow fever virus [51]
  Activity: 7.4 days
Yellow fever virus [52]
  Activity: 108 IU/L
Yellow fever virus [53]
  Activity: 205 IU/L
